The RNAGym collection of RNA variant scans (doi:10.1126/science.aae0568)
Variants at the floor of the assay were thinned out.

B1: tRNA (parent)
chain: GUUCCGUUGGCGUAAUGGUAACGCGUCUCCCUCCUAAGGAGAAGACUGCGGGUUCGAGUCCCGUACGGAACG

Variants of: B1
Experiment: yeast fitness relative to wild type (ratio to wild type); higher = fitter; tRNA-Arg(CCU), competitive growth, 37 C, YPD
Procedure, shortened: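 A pool of Saccharomyces cerevisiae strains, each with a tRNA-Arg(CCU) gene variant at the native genomic locus, was competed in YPD at 37°C for 24 hours across six parallel replicates. The variants had been chemically synthesised at a 3% per-site mutation rate over 69 sites, and gene amplicons before and after competition were read by 100-nucleotide paired-end sequencing. Darwinian fitness relative to wild type rested on changes in genotype frequencies. Genotypes required ≥ 100 starting reads, and estimates < 0.5 were set to 0.5.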

Variant	yeast fitness
A45C C62G A65C	0.554
C46A G56C	0.642
C46A G56A	1.01
A45U C49U C61G	0.582
A45G C49U	0.941
A45G C49G	0.712
C46U U64A	1.03
C46U U64C	1.01
C46U U47A G68C	0.558
U47A G48C G51A C61A	≤ 0.5
C46A C66A	0.688
C46A C66U	0.985
A45U C46G A70U	≤ 0.5
C46U G48A	0.93
C46U C55A G56C A65G	≤ 0.5
C46G C62U	0.982
C46G C62G	0.786
C46G G63C C66A	≤ 0.5
C46G C62G G67U	0.542
U47A C49G A69U	0.577
C46U C55U C61G	≤ 0.5
A45C C55G C61U	≤ 0.5
A45G C62U	0.968
A45U C62G C66G	≤ 0.5

Variant	yeast fitness
A45G G58C	0.958
A45C C46G G56C	0.563
A45U C62A	0.655
C46G U54C C60A C62A	≤ 0.5
A45U C60U	0.737
A45C C55U G68C	0.626
A45C C46A C49G	0.722
C46G G63A	0.798
C46U G51C	0.571
U47A C55G C61U	0.522
C46U G51C C66G	≤ 0.5
C46U A65G	0.877
U47A C60U G63C A69U	≤ 0.5
C46A A57G	0.964
C46A A57U	0.792
C46A A57C	0.57
C46A G58C U59C	0.545
C46U C49U	0.98
C46U C49A	0.858
A45G G50C	0.637
C46U C62G	0.969
A45C C55U G67C	≤ 0.5
C46G C62U C66U	0.746
A45G G56A U59A	≤ 0.5

Variant	yeast fitness
A45G U47A	0.91
C46U C55U A69U	0.76
A45U A57C	0.617
C46U U59C C62G A65U	0.557
A45C G48A C62U	0.606
C46U A57C	0.638
C46U A57G	0.994
C46A U54G	0.544
A45U G67C	0.738
A45C G63C C66U	≤ 0.5
C46U U59G C60A G63C A69U	0.632
C46A C61A	0.758
C46A C61G	0.637
U47A G48C	0.82
A45C A57G A70C	0.764
C46A C55A	0.562
C46A C55U	0.758
A45C C49A A65U	≤ 0.5
A45G C46U G50C	≤ 0.5
A45C C49U A70C	0.813
A45C G51A	0.919
G44C U64G	0.653
C46G	0.99
C46A	0.999

Variant	yeast fitness
C46U	0.986
C46G A65C G67A	0.732
A45C U54C	0.69
A45U C49G A65U	0.599
U47A G50C	0.69
C46U G56A C61G	≤ 0.5
U47A C61U	0.948
A45C	0.987
A45U	0.99
A45G	0.991
A45U C60G C66A	≤ 0.5
G44U C49G	0.654
A45G A57G G63A	≤ 0.5
A45G C60A C62A	0.57
C46G G48A G58C	1.15
U47A A57U	0.655
A45U C46G C60A	0.557
A45U U64G	0.721
A45C G68U	0.739
A45C G68A	0.838
C46G A70G	1.03
C46G A70C	0.923
C46G A70U	0.976
C46A C49U G63C	0.694

Variant	yeast fitness
A45C U47C A57C G68C	≤ 0.5
C46A C61G A70U	0.525
C46A G68U	0.824
C46A G68C	0.78
A45C C49U C55U	0.596
A45U C55U	0.743
C46A C61U A70C	0.861
C46G G58A U59G	≤ 0.5
A45C C49A	0.603
A45C C49G	0.721
A45C C49U	0.978
A45C C62G	0.718
A45C C62A	0.622
C46U C55A C66U	0.555
A45C C61G	0.591
C46G G63A A65U	0.721
C46A G63A	0.949
C46A G63U	0.764
C46A C62A	0.805
A45G A57G	0.943
A45U G48A C55A A65C	≤ 0.5
A45U C55U A70C	0.589
U47A A70C	0.842
A45G G48A	1.1

Variant	yeast fitness
C46U G56A	0.978
C46U G56C	0.698
C46A A57U G68C	0.543
A45G G58A A69U	0.738
A45G G58C G67U G68C	≤ 0.5
C46A C55G C66U A69C	≤ 0.5
C46U U53C A70U	0.608
A45U U54A C55G	≤ 0.5
C46G U54C	0.697
A45C C55A	0.562
A45G C46U	0.991
A45G C46A	0.916
A45U A65G G67U A69G	≤ 0.5
A45G C60A	0.632
C46G A57U C66U	0.608
C46A C55A G63A	0.575
A45U C61G A65C	≤ 0.5
A45C U47A U53C	≤ 0.5
A45G U53G	0.586
C46A A69G	0.932
C46A A69C	0.839
C46A A69U	1.1
A45C U59C	0.874
C46A G58C C66U	0.998

Variant	yeast fitness
C46G G50A	1.04
C46G G50C	0.949
G44U C55G	≤ 0.5
A45C A69C	0.744
A45C A69G	1.06
A45C A57C G68C	0.517
A45C G63C	0.589
A45C G50A A65C	0.634
A45G C62U C66A	≤ 0.5
A45U G48A G56A	0.975
C46U G48A G56A	0.848
C46U A65C C66U	0.721
A45C G50A	0.969
C46G G52C	0.585
C46G G52A	0.843
C46U G68C	1.02
C46G G50C G56A A57U	≤ 0.5
A45C G63C U64C	≤ 0.5
C46U G67U	0.869
C46U G67A	0.986
C46U G58C	0.825
C46U G58A	0.985
C46A G56U A57G	0.665
C46U G51C A70C	0.504

Variant	yeast fitness
C46U G51C A70U	0.557
U47A A69U	0.984
A45U C46A C60G	0.521
C46A G56A A70G	1.01
A45U G50A G68C A69U	≤ 0.5
C46A G58U G68A	0.932
A45G G68A	0.973
C46U C61G	0.593
A45C G50A C60G A65G	≤ 0.5
A45C G56C U64C	0.555
A45G U54G	0.563
A45U G63C A65G	0.647
A45U G63C A65U	0.727
C46G G68A	0.825
C46G G68C	0.795
C46G G68U	0.658
C46U U54C A70U	0.804
A45G C46A A69U	0.768
C46U A70U	1.05
C46U A70G	1.05
C46U C61G A69U	0.627
U47A U59C	0.873
A45G G63A G68A	0.536
A45C C55U G56A	0.539

Variant	yeast fitness
A45C G56A C62U	0.711
A45C C46U G67C	0.584
A45G C55G	0.562
A45G C55U	0.704
A45G G58A G63A	0.727
A45G C49G A65C	≤ 0.5
A45G G56C	0.604
C46A C60G	0.684
C46U C55A G56C	0.561
A45C G50A C62U A69U	0.561
A45U G67U A69G	0.536
A45G C61A A70G	0.55
C46U G52A	0.729
C46U G52C	0.614
C46A G63C G67A	0.614
C46U G50A C66U	0.792
A45C C55U A69U	0.753
A45U G48A	0.824
C46U G56A A70G	0.697
C46G U64A	0.889
U47A G48C G67C	0.538
A45U C46U A57U	0.539
A45C C60U	0.752
A45G G63U	0.732

Variant	yeast fitness
A45G G63A	0.747
C46U U54C A57G	0.622
C46G C60U G68C	≤ 0.5
C46U U59A	0.877
A45G C66U A69C	0.598
C46U C60G A65U	0.557
C46A C61G A69C	0.501
C46A C61G A69G	0.551
A45C C49A U54C	≤ 0.5
C46A G50A C60G G63C	≤ 0.5
C46G C49U A69U	1.04
A45U C49A G52C G56A	≤ 0.5
C46U A57G C66A	≤ 0.5
A45G C66U	0.952
A45U C49G C55G G67C	0.532
C46U C60A A70U	0.585
C46A C60G C62U A69C	≤ 0.5
A45G A65C	0.868
A45G A65U	0.911
C46A A70C	1.02
C46A G68C A69G	≤ 0.5
A45C A70G	0.957
C46A G52C G63A A65U	≤ 0.5
A45U C46U U47C U64C	0.988

Variant	yeast fitness
G44U A45U G63C	≤ 0.5
A45C G52A	0.731
U47A G58C	1.06
A45U G56C A57G G68U	≤ 0.5
C46U U47C	0.911
C46U U47G	0.823
A45C U47A	0.934
A45C U47C	0.951
A45U G58A	0.907
A45U A70G	1.09
A45U A70U	0.925
C46G C61A A65C	≤ 0.5
A45U U54C C66G G67C	≤ 0.5
C46A C49A	0.601
C46G C49U G68C	0.653
A45U G48A C55A	0.543
C46U G51A C66U	0.778
A45C U47G A57G	0.605
A45C G51C U54C A57G	≤ 0.5
A45U C46G	0.739
C46G A57C A69C	≤ 0.5
C46U G63A	0.769
C46U C49U C66U	0.806
C46G G52A C62U	0.639

Variant	yeast fitness
A45C G58U	0.675
A45U C55U A69G	≤ 0.5
C46A G58U	0.907
C46A G52A G58C	0.742
G44U A45C G50C	≤ 0.5
C46U A69G	0.894
C46G C49U	0.981
C46G C49G	0.966
C46G C49A	0.7
A45U C49G A70C	0.65
A45U A65G	0.947
A45U A65U	0.959
A45U A57G G67A	0.598
C46U U59A C61G C66U	0.649
A45C U53C C66U	≤ 0.5
A45C G58C A69C	0.651
A45C C46U C55U C62U	≤ 0.5
A45C G51C A57G	≤ 0.5
C46U C60U	0.807
C46U C60G	0.627
C46U C60A	0.543
C46U C49A C62U	0.555
A45C A57G	0.858
A45C A65U	0.833

Variant	yeast fitness
A45C A65G	0.993
A45C G48A C55A	0.544
C46G C61A	0.678
C46G C61U	1.05
A45C C66A	0.665
A45C C66U	0.786
A45U G50C	0.728
A45C G50A G63C	0.578
C46G C49A A69U	0.549
U47A C55G G68A	≤ 0.5
A45U U53A	0.723
A45U U53G	≤ 0.5
A45G C61A	0.635
U47A C55G	0.684
A45C C46U U64C	0.79
C46G U53C	0.903
A45U G63A	0.843
C46G C55U A57C C61G	≤ 0.5
A45U G51A	0.919
A45U G51C	0.538
A45C U54C C66U	0.606
A45U C61G	0.569
C46G C60G	0.715
C46U G50A	0.965

Variant	yeast fitness
U47A G56A	0.964
A45C U64C	0.941
U47A G68U	0.775
U47A G68A	0.621
C46A U53C	0.865
A45U C49U A65U	0.755
A45C G48C	0.833
C46A C55G G67U	0.699
A45U C66U G68A	0.665
C46G G50A C62A	0.603
U47A G48C G56A	≤ 0.5
A45U U54A	0.702
C46A U64C	0.986
A45U C46G G52A	0.578
A45C C46G	1.01
A45C C46A	0.991
C46G G56A	1.03
C46A G52A G63C	0.555
A45C G50C G51C C55U G67C	≤ 0.5
C46G C49U G67U	0.671
C46A A57G C61U	0.704
A45U C49U	1.07
